This is a sample that favours compounds with a hit; in the whole collection about 4.3% have one here.
Rin1 Abl inh = inhibitors of Rin1-Abl protein binding, primary screen, biochemical, TR-FRET. Tyrosine-protein kinase ABL1 (Homo sapiens) + Ras and Rab interactor 1 (Homo sapiens), …. inhibition, % at 7.35 µM. hit rate 0.4% among 360,000. AID 588664, 2011; in the data active = inhibition above about 5%, passing the limit was not always enough
UBC9 SUMO inh = inhibitors of in vitro SUMOylation cascade, primary screen, biochemical, HTRF, uHTS; inhibition, % at 35 µM; hit rate 0.36% among 290,000; SUMO-conjugating enzyme UBC9 (Homo sapiens), P63279; HTRF SUMOylation assay, SAE1/SAE2 + UBC9; AID 2006, 2009; in the data active = inhibition above about 50%, passing the limit was not always enough; inconclusive = no clear call, values can overlap the other calls
Target sequence (P63279 whole entry, looked up): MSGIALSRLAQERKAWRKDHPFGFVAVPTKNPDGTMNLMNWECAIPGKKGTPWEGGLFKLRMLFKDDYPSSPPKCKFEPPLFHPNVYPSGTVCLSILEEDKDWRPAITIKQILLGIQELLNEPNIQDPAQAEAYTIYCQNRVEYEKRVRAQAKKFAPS
UBC13 inh = UBC13 polyubiquitin chain formation inhibitors, primary screen, biochemical, TR-FRET, uHTS; Ubiquitin-conjugating enzyme E2 N (Homo sapiens), P61088; inhibition, % at 20 µM; hit rate 0.47% among 330,000; AID 485273, 2010; in the data active = inhibition above about 45%, passing the limit was not always enough; inconclusive = no clear call, values can overlap the other calls
RBBP9 inh = human RBBP9 inhibitors, primary screen, biochemical, fluorescence polarization, FP-Rh probe, HTS | recombinant RBBP9 | inhibition, % at 7.94 µM | hit rate 0.2% among 220,000;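 active = inhibition above the campaign mean of all tested compounds plus 3 SD, cut at about 14% in these data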
Target sequence (O75884 whole entry, looked up): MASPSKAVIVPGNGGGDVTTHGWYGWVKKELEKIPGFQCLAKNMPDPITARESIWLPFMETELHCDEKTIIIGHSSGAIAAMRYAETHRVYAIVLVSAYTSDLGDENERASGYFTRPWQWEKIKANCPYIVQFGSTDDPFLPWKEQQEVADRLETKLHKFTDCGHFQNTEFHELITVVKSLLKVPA
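Test system: recombinant human RBBP9; Timing: 30 min then 45 min, 25 °C; Detection: fluorescence polarization; Control set: RBBP9 with DMSO as uninhibited control, no-protein wells as full inhibition; Compound dosing: one concentration, 7.94 µM nominal, 0.794% DMSO; Probe or stimulus: FP-Rh activity-based probe, 375 nM before mixing.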
ALR inh = inhibitors of human ALR sulfhydryl oxidase, primary screen, biochemical, H2O2 detection, HRP-luminol luminescence, single point; FAD-linked sulfhydryl oxidase ALR (Homo sapiens), P55789; purified ALR, DTT oxidation; inhibition, % (test concentration not listed); hit rate 3.8% among 290,000;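 active = mean replicate inhibition above about 79%, with every replicate also reaching it, limit read from the data; inconclusive = only one of the two criteria met; inactive = mean below limit and not every replicate reaching it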
Target sequence (P55789 whole entry, looked up): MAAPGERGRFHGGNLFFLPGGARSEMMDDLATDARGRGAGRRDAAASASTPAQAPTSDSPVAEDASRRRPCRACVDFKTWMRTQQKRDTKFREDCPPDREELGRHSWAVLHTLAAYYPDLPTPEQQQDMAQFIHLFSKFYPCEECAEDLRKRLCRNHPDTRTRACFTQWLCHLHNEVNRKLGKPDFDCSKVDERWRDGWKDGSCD
PREPL inh = PREPL enzyme inhibitors, primary screen, biochemical, fluorescence polarization | hit rate 0.68% among 320,000 | inhibition, % at 5.96 µM | recombinant PREPL, fluorescence polarization activity-based probe | Prolyl endopeptidase-like (Homo sapiens), Q4J6C6 | AID 2751, 2010; in the data active = inhibition above about 43%
Each line names hits and unclear results; the compound was inactive in the other large screens.

CCCCOC(=O)Cn1c(=O)n(CC(=O)OCCCC)c2ccccc21	none
N=c1n(Cc2ccccc2)c2ccccc2n1CC(O)c1ccccc1 (stereo unspecified)	PREPL inh 43
CCCCNS(=O)(=O)c1ccc2nc(-c3cccnc3)cc(C(=O)NCC(OC)OC)c2c1	none (no result: RBBP9 inh)
Cc1ccc2nc(N(CCN(C)C)C(=O)c3cc(Cl)sc3Cl)sc2c1	ALR inh 96
COc1cc(C(=O)c2nccc3cc(OC)c(OC)cc23)c([N+](=O)[O-])cc1OC	UBC9 SUMO inh 87
CN1C=CC=C/C1=C1/SC(=S)N(Cc2ccccc2)C1=O	ALR inh 99
Cc1ccc(NC(=O)CSCC(=O)NC2=NCCS2)cc1	ALR inh 98 (no result: UBC9 SUMO inh, RBBP9 inh)
Cn1nc(C(C)(C)C)cc1N1C(=O)CCC1(C)C(=O)NC1CCCC1 (stereo unspecified)	none (no result: UBC9 SUMO inh, UBC13 inh, RBBP9 inh, ALR inh, PREPL inh)
CC(C)Cc1csc(NC(=O)c2ccccc2Cl)c1C(=O)O	ALR inh 96.3
O=C(c1cccs1)N1CCN(Cc2ccccc2[N+](=O)[O-])CC1	none
CCOc1ccc2c(c1)n(CO)c(=S)n2CO	ALR inh 100
CC(=O)c1sc(NC(=O)c2oc3ccc(F)cc3c2C)nc1C	none (no result: UBC9 SUMO inh, RBBP9 inh)
COC(=O)c1c(NC(=O)C2COc3ccccc3O2)sc2c1CCN(C(=O)OC)C2 (stereo unspecified)	none (no result: UBC9 SUMO inh, UBC13 inh, RBBP9 inh, ALR inh, PREPL inh)
CCn1c(SCc2nc3ccccc3s2)nnc1-c1ccccc1	ALR inh 94
O=C(CSc1nc(=O)n(CCCN2CCOCC2)c2c1CCC2)Nc1ccc([N+](=O)[O-])cc1	ALR inh 98 (no result: UBC9 SUMO inh, RBBP9 inh)
O=C(ONC(=O)C1C2C=CC(C2)C1C(=O)NOC(=O)c1ccccc1)c1ccccc1 (stereo unspecified)	none (no result: UBC9 SUMO inh, UBC13 inh, RBBP9 inh, ALR inh, PREPL inh)
Cc1cc(C(=O)NNc2ccc(F)cc2F)no1	ALR inh 97.8
Oc1[nH]c2ccccc2c1C1=NCCCC1	ALR inh 98
CCn1c(=O)n(CC)c2cc(N3CCCC3)c(NC(=O)c3ccccc3F)cc21	none (no result: RBBP9 inh, ALR inh)
CCCCCCc1c(O)nc(SCCN2CCOCC2)[nH]c1=O	none
Nc1cc2c(cc1Cl)-c1ccc([N+](=O)[O-])cc1C2=NO	none (no result: UBC9 SUMO inh, UBC13 inh, RBBP9 inh, ALR inh, PREPL inh)
CC(=O)Nc1ccc(NC(=O)CSc2ncc(C(=O)Nc3ccccc3)c(=O)n2C)cc1	UBC13 inh 69, ALR inh 99 (no result: UBC9 SUMO inh, RBBP9 inh)
Cc1cc(SCNC(=O)c2ccccc2)nc(C(C)C)n1	ALR inh 98
COc1cccc(OCc2cc(/C=N/Nc3ccc(C(=O)O)cc3)ccc2OC)c1	ALR inh inconclusive
C/C(=N\Nc1ccc(Cl)c(C(=O)O)c1)c1cc2ccccc2o1	ALR inh 98.5
CCC1CCCCN1S(=O)(=O)c1ccc(NC(=O)c2nc(S(C)(=O)=O)ncc2Cl)cc1 (stereo unspecified)	ALR inh 77 (no result: RBBP9 inh)
Cc1ccccc1-c1nc(CS(=O)(=O)CC(=O)NCCN2CCCC2)c(C)o1	none (no result: RBBP9 inh)
CCCCN(CCCNC(=O)C1CCN(S(=O)(=O)CC)CC1)c1ccccc1	ALR inh 99
COc1ccc(S(=O)(=O)N2CCCCC2c2cc(C(=O)Nc3ccccc3)no2)cc1 (stereo unspecified)	none (no result: UBC9 SUMO inh, UBC13 inh, RBBP9 inh, ALR inh, PREPL inh)
COc1cc(CNc2ccc(N3CCOCC3)cc2)ccc1OCC(=O)NC(C)(C)C	ALR inh 99.3 (no result: RBBP9 inh)
CCOc1ccc(S(=O)(=O)Nc2ccc(O)c(Sc3ncn[nH]3)c2)cc1	ALR inh 99
COc1ccccc1N1C(=O)CC(Sc2n[nH]c(-c3cccc(C)c3)n2)C1=O (stereo unspecified)	ALR inh 98.8
Cc1ccc(NC(=O)NC(=O)CN2CCCC2c2ccc3c(c2)OCCO3)cc1C (stereo unspecified)	none (no result: UBC9 SUMO inh, RBBP9 inh)
Cc1cccn2c(=O)nc(SCC(=O)NCc3ccc(F)cc3)nc12	none (no result: UBC9 SUMO inh, RBBP9 inh)
Cc1ccc(-c2nnc(Nc3ccc4c(c3)OCO4)c3ccccc23)cc1S(=O)(=O)NC(C)C	PREPL inh 50
CCCC(=O)Nc1cc2c3c(c1)CC(=O)N3CCC2	none (no result: RBBP9 inh)
CN(C)c1ccc(NC(=S)NCC2CCCO2)cc1 (stereo unspecified)	ALR inh 99.5
CCOC(=O)c1ccc(S(=O)(=O)Nc2nc3cc(S(=O)(=O)NC4=NCCCCC4)ccc3s2)cc1	ALR inh 97
Cc1cccc(C)c1OCC(=O)NC1CC1	none (no result: RBBP9 inh)
Cc1csc(NC(=O)CSCC(=O)Nc2ccccc2)n1	ALR inh 92
O=C(CCN1CCC(c2ccccc2)C1)c1cccs1 (stereo unspecified)	none
COC(=O)c1ccc(NC(=O)CCN2C(=O)NC(C)(C)C2=O)cc1	none (no result: UBC9 SUMO inh, RBBP9 inh)
CCN1/C(=C2\SC(=S)N(Cc3ccccc3)C2=O)Sc2ccccc21	none (no result: ALR inh)
CSCCC(NC(=O)c1ccccc1Cl)C(=O)NCCOc1ccc(C)cc1 (stereo unspecified)	none (no result: UBC9 SUMO inh, UBC13 inh, RBBP9 inh, ALR inh, PREPL inh)
COc1ccccc1NC1CCCCC1NS(=O)(=O)c1ccc(C)cc1 (stereo unspecified)	none (no result: RBBP9 inh, ALR inh, PREPL inh)
O=C(N/N=C/c1ccncc1)c1ccccn1	none (no result: RBBP9 inh)
COc1ccc(N2CCN(CC(O)COc3ccc(C)cc3C)CC2)cc1 (stereo unspecified)	ALR inh 79 (no result: RBBP9 inh)
CCc1c(C)nc(SCC(=O)c2ccc(C)c(C)c2)[nH]c1=O	none
CC1=C(C(=O)N2CCOCC2)CC(CC(=O)NCC2CCCCC2)C(=O)N1Cc1ccc(C(C)(C)C)cc1 (stereo unspecified)	none (no result: UBC9 SUMO inh, UBC13 inh, RBBP9 inh, ALR inh, PREPL inh)
CCCCc1c(O)nc(SCC(=O)N2CCOCC2)[nH]c1=O	ALR inh 98
Cc1c(C(=O)NC2=NCCS2)oc2ccccc12	ALR inh 97
COc1ccccc1CNC(=O)Nc1cccs1	ALR inh 97
Cn1cc(-c2csc(C(O)c3ccc(F)cc3)n2)cn1 (stereo unspecified)	none (no result: UBC9 SUMO inh, UBC13 inh, RBBP9 inh, ALR inh, PREPL inh)
O=C(CCCn1c(=S)[nH]c2ccc(Br)cc2c1=O)NCc1ccccn1	none (no result: RBBP9 inh)
CCOc1ccccc1Nc1ccnc2cc(Cl)ccc12	none
Cc1cccc(NC(=O)CSCC(=O)OCc2ccccn2)c1	ALR inh 99 (no result: UBC9 SUMO inh, RBBP9 inh)
COc1ccc(S(=O)(=O)Cc2ccc(C(=O)N3CCN(c4ccc(Cl)cc4)CC3)o2)cc1	ALR inh 86
O=C(Nc1c(C(=O)N2CCOCC2)oc2ccccc12)c1ccccc1Cl	none (no result: RBBP9 inh)
CC1=C(C(=O)N2CCCC(N3CCN(c4cccc(C(F)(F)F)c4)CC3)C2)OCCO1 (stereo unspecified)	none (no result: RBBP9 inh)
COc1ccccc1OCC(=O)NCCS(=O)(=O)N1CCN(c2ccc(F)cc2)CC1	none (no result: RBBP9 inh)
Nc1nc2ccc(-c3nc4ccccc4o3)cc2s1	ALR inh 97
